Experimental data taken from ChEMBL document CHEMBL1125251, “4'-Hydroxy-3-methoxyflavones with potent antipicornavirus activity” (J Med Chem, 1991).
Converted amounts (≈) assume the structure as drawn. The source made the active and inactive calls. No cut-off for these calls is given here.

How the values were obtained:
Human rhinovirus sp. [1] = test: Cytotoxic dose at which 50% growth of normal cells is inhibited against rhino virus infection.; format: functional
Procedure, shortened: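 Human skin fibroblasts, 10⁶ cells per flask, given serial 2-fold dilutions in quadruplicate in M-199 with 6% newborn calf serum and held 6 days at 37 °C. Cells were trypsinized, counted in a chamber and reseeded with compound over five repeat cycles. CyD50 = lowest concentration at least doubling cell generation time relative to untreated control.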

[2] = Cytotoxic dose at which 50% growth of normal cells is inhibited; format: cell-based; settings: chlorocebus sabaeus, Vero cells; read-out: CyD50
Procedure, shortened: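 Cell-growth cytotoxicity in Vero cells or human skin fibroblasts. Serial 2-fold dilutions in M-199 with 6% newborn calf serum were added in quadruplicate to 10⁶ cells and held 6 days at 37 °C. Cells were trypsinized, counted and reseeded with compound, repeated five times. Generation time was calculated per concentration. CyD50 = lowest concentration at least doubling generation time versus untreated cells.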

[3] = Therapeutic Index measured as the ratio of CyD50 (rhino) / ED99 (rhino) values.; settings: read-out: Therapeutic index 99
Procedure, shortened: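 TI99 = CyD50/ED99 for rhinovirus 15. ED99 came from end-point titration in human skin fibroblasts at 33 °C over 7 days. CyD50 came from fibroblast growth: 10⁶ cells were given serial 2-fold compound dilutions in quadruplicate for 6 days at 37 °C, then counted and reseeded, repeated five times. Generation time was calculated per concentration.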

Enterovirus C [4] = test: Maximal non-toxic dose (MNTD) that shows antiviral activity.; format: functional
Procedure, shortened: (§1)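 End-point titration. Poliovirus type 1 Brunhilde was run in Vero cells at 37 °C with a 3-day read. Rhinovirus 15 was run in human skin fibroblasts at 33 °C with a 7-day read. Monolayers got serial 10-fold virus dilutions and adsorbed 1 h at 37 °C, then serial 2-fold compound dilutions (DMSO stock in maintenance medium). CPE was read by light microscopy. RF = control titer (TCD50/mL) / titer at maximal nontoxic dose.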

[5] = Therapeutic Index measured as the ratio of CyD50(polio) / ED99(polio) values; format: organism-based; settings: enterovirus c; read-out: Therapeutic index 99
Procedure, shortened: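 TI99 = CyD50/ED99 for poliovirus. ED99 came from end-point titration in Vero cells at 37 °C over 3 days. CyD50 came from Vero cell growth: 10⁶ cells were given serial 2-fold compound dilutions in quadruplicate for 6 days at 37 °C, then trypsinized, counted and reseeded, repeated five times. Generation time was calculated per concentration.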

Enterovirus C [6] = test: Minimal dose which produces titer reduction at 10 ug/mL (mD RF10e3); format: functional
Enterovirus C [7] = test: Minimum drug concentration at which 99% of the polio virus is inhibited; format: functional
Procedure, shortened: (§2)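 Poliovirus type 1 Brunhilde 1A/S3 in Vero monolayers. Serial 10-fold virus dilutions adsorbed 1 h at 37 °C, then serial 2-fold compound dilutions were added. Incubated at 37 °C and scored for CPE by light microscopy, with a 3-day readout. Titer reduction is control/treated TCD50/mL. ED99 is the minimum concentration inhibiting 99% of virus. Virus, cell and compound controls were included.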

Human rhinovirus sp. [8] = test: Minimum drug concentration at which 99% of the rhino virus is inhibited.; format: functional
Procedure, shortened: (§3)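 End-point titration with rhinovirus type 15 on human skin fibroblast monolayers. Cells were infected with serial 10-fold virus dilutions and allowed 1 h adsorption at 37 °C. Serial 2-fold compound dilutions were then added and plates incubated at 33 °C. CPE was read daily by light microscopy for at least 1 week, titres as TCD50/mL. ED99 = minimum concentration inhibiting 99% of virus.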

Enterovirus C [9] = test: Minimum drug concentration at which 99% of the polio virus is inhibited; NA= Not active; format: functional, organism-based; procedure, shortened: as §2
Enterovirus C [10] = test: The ratio of the poliovirus viral titer of the virus control (reduction factor) to the viral titer in the presence of the maximal non-toxic dose (RF MNTD); format: functional; procedure, shortened: as §2
Enterovirus C [11] = test: The ratio of the viral titer of the virus control (reduction factor) to the viral titer in the presence of the maximal non-toxic dose (RF MNTD) of the compound; format: functional; procedure, shortened: as §1
Enterovirus C [12] = test: Minimum drug concentration at which 99% of the polio virus is inhibited; NA= not active; format: functional, organism-based; procedure, shortened: as §2
Human rhinovirus sp. [13] = test: Minimum drug concentration at which 99% of the rhino virus is inhibited; NA= not active; format: functional, organism-based; procedure, shortened: as §3

SMILES	CyD50 (Human rhinovirus sp. [1]) [µg/mL]	CC50 [2] [µg/mL]	selectivity ratio [3]	Max non-toxic dose (Enterovirus C [4]) [µg/mL]	selectivity ratio [5]	Minimal dose (Enterovirus C [6]) [µg/mL]	ED99 (Enterovirus C [7]) [µg/mL]	ED99 (Human rhinovirus sp. [8]) [µg/mL]	ED99 (Enterovirus C [9])	Reduction factor (Enterovirus C [10])	Reduction factor (Enterovirus C [11])	ED99 (Enterovirus C [12])	ED99 (Human rhinovirus sp. [13])
COc1c(-c2ccc(O)cc2)oc2cc(O)ccc2c1=O	25	15 (≈ 52.8 µM)	1	5	15	4	1	25	–	–	–	–	–
COc1cc(-c2oc3cc(O)c(OC)c(O)c3c(=O)c2OC)ccc1O	–	1 (≈ 2.78 µM)	–	10	–	1	–	–	inactive	10000	–	–	–
COc1c(-c2ccc(O)cc2)oc2ccc(N)cc2c1=O	–	10 (≈ 35.3 µM)	–	10	2	10	5	–	–	–	10000	–	–
COc1ccc2c(=O)c(OC)c(-c3ccc(O)cc3)oc2c1	>50	> 50	> 5	50	> 20	2.5	2.5	10	–	–	–	–	–
COc1c(-c2ccc(O)cc2)oc2cc(Cl)ccc2c1=O	100	100 (≈ 330 µM)	4	100	14.3	20	7	25	–	10000	–	–	–
COc1cc(O)c2c(=O)c(OC)c(-c3ccc(O)cc3)oc2c1OC	>100	> 100	> 200	25	400	0.3	0.25	0.5	–	1000000	–	–	–
COc1cc2oc(-c3ccc(O)cc3)c(OC)c(=O)c2c(O)c1OC [PENDULETIN]	10	100 (≈ 290 µM)	1	100	500	0.1	0.2	10	–	1000000	–	–	–
COc1c(-c2ccc(O)cc2)oc2cccc(O)c2c1=O	5	25 (≈ 87.9 µM)	5	5	50	1.5	0.5	1	–	10000	–	–	–
COc1ccc(-c2oc3ccc(Cl)cc3c(=O)c2OC)cc1	–	20 (≈ 63.1 µM)	–	25	–	–	–	–	–	1	–	inactive	–
Cc1ccc2c(=O)c(OC(C)C)c(-c3ccc(O)cc3)oc2c1	2	2 (≈ 6.44 µM)	–	–	–	–	–	–	–	–	–	–	inactive
COc1cc(O)c2c(=O)c(OC)c(-c3ccc(O)cc3)oc2c1 [KUMATAKENIN]	100	100 (≈ 318 µM)	40	100	333	0.3	0.3	2.5	–	1000000	–	–	–
COc1c(-c2ccc(O)cc2)oc2ccc([N+](=O)[O-])cc2c1=O	–	> 0.1	–	50	–	–	–	–	inactive	–	–	–	–
